Test results published in ChEMBL document CHEMBL1132258, “gamma-Aminobutyrate-A receptor modulation by 3-aryl-1-(arylsulfonyl)- 1,4,5,6-tetrahydropyridazines” (J Med Chem, 1999).

Tests used:
[1] = molecular target: GABA-A receptor; anion channel; assay: In vitro binding affinity to the Gamma-aminobutyric acid A receptor complex in absence of GABA in rat cerebellum tissue; assay type: tissue-based
[2] = molecular target: T1, GABA-A receptor; anion channel (Rattus norvegicus) (UniProt O09028+P15431+P18506+P18508+P19969+P20236+P23574+P23576+P28471+P28473+P30191+P62813+P63079+P63138+Q91ZM7+Q9ES14); assay: Ratio of IC50 in the presence and absence of GABA.; assay type: functional
[3] = molecular target: GABA-A receptor; anion channel; assay: In vitro binding affinity to the Gamma-aminobutyric acid A receptor complex in presence of GABA in rat cerebellum tissue; assay type: tissue-based
Mus musculus [4] = assay: In vivo suppression of pentylenetetrazole-induced convulsions by the compound at the mentioned dose of, 1, i.p. ( mg/kg); out of 12 tested animals; assay type: functional
Method in brief: (§1)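 Mice received compound or vehicle (10 mL/kg) po or ip. After 1 h they got pentylenetetrazole 85 mg/kg sc. They were housed individually and observed 30 min for clonic convulsions (present/absent). Result given as number convulsed/number tested.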

Mus musculus [5] = assay: In vivo suppression of pentylenetetrazole-induced convulsions by the compound at the mentioned dose of, 10, i.p. (mg/kg); out of 12 tested animals; assay type: functional; method in brief: as §1
Mus musculus [6] = assay: In vivo suppression of pentylenetetrazole-induced convulsions by the compound at the mentioned dose of, 30, p.o. (mg/kg); out of 12 tested animals; assay type: functional; method in brief: as §1
Mus musculus [7] = assay: In vivo Horizontal screen test for motor impairment by the compound at the mentioned dose of 30, i.p. (mg/kg); out of 11 tested animals; assay type: functional
Method in brief: (§2)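 Mice were dosed orally or ip (vehicle 10 mL/kg). At 1 h, just before PTZ, each was placed on an inverted horizontal screen and scored pass/fail for climbing to the top side within 1 min. Result given as number passed/number tested.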

Mus musculus [8] = assay: In vivo Horizontal screen test for motor impairment by the compound at the mentioned dose of 10, i.p. (mg/kg); out of 12 tested animals; assay type: functional; method in brief: as §2
Mus musculus [9] = assay: In vivo Horizontal screen test for motor impairment by the compound at the mentioned dose of 1, i.p. ( mg/kg); out of 12 tested animals; assay type: functional; method in brief: as §2
Mus musculus [10] = assay: In vivo suppression of pentylenetetrazole-induced convulsions by the compound at the mentioned dose of, 30, i.p. (mg/kg); out of 11 tested animals; assay type: functional; method in brief: as §1
Mus musculus [11] = assay: In vivo Horizontal screen test for motor impairment by the compound at the mentioned dose of 30, p.o. (mg/kg); out of 12 tested animals; assay type: functional; method in brief: as §2
Mus musculus [12] = assay: In vivo suppression of pentylenetetrazole-induced convulsions by the compound at the mentioned dose of, 10, i.p. (mg/kg); out of 6 tested animals; assay type: functional
Method in brief: (§3)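 Mice were dosed ip with compound or vehicle (10 mL/kg). Pentylenetetrazole 85 mg/kg sc was given 1 h later. Mice were housed individually and watched for 30 min for clonic convulsions, scored present or absent. Results are reported as number convulsed over number tested.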

Mus musculus [13] = assay: In vivo Horizontal screen test for motor impairment by the compound at the mentioned dose of 10, i.p. (mg/kg); out of 6 tested animals; assay type: functional
Method in brief: (§4)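 Mice were dosed ip with compound or vehicle (10 mL/kg). After 1 h, just before sc pentylenetetrazole, they were placed on an inverted horizontal screen. Passing meant climbing to the top side within 1 min. Results are reported as number passed over number tested.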

Mus musculus [14] = assay: In vivo Horizontal screen test for motor impairment by the compound at the mentioned dose of 1, i.p. ( mg/kg); out of 6 tested animals; assay type: functional; method in brief: as §4
Mus musculus [15] = assay: In vivo suppression of pentylenetetrazole-induced convulsions by the compound at the mentioned dose of, 1, i.p. ( mg/kg); out of 6 tested animals; assay type: functional; method in brief: as §3
Mus musculus [16] = assay: In vivo suppression of pentylenetetrazole-induced convulsions by the compound at the mentioned dose of, 100, i.p. ( mg/kg); out of 6 tested animals; assay type: functional; method in brief: as §3
Mus musculus [17] = assay: In vivo Horizontal screen test for motor impairment by the compound at the mentioned dose of 100, i.p. ( mg/kg); out of 6 tested animals; assay type: functional; method in brief: as §4
Mus musculus [18] = assay: In vivo Horizontal screen test for motor impairment by the compound at the mentioned dose of 30, i.p. (mg/kg); out of 6 tested animals; assay type: functional; method in brief: as §2
Mus musculus [19] = assay: In vivo suppression of pentylenetetrazole-induced convulsions by the compound at the mentioned dose of, 30, i.p. (mg/kg); out of 6 tested animals; assay type: functional; method in brief: as §1
[20] = molecular target: T1, GABA-A receptor; anion channel (Rattus norvegicus); assay: Relative binding to GABA-A receptor in the presence and absence of GABA; assay type: functional

| Compound | IC50 [1] | GS [2] | IC50 [3] | also measured |
| --- | --- | --- | --- | --- |
| COP(=O)(c1ccccc1)N1CCCC(c2ccc(Cl)c(C(F)(F)F)c2)=N1 (configuration not stated) | 8.3 µM | 1.3 | 6.6 µM | – |
| CCCCc1ccc(C2=NN(S(=O)(=O)c3ccc(CCCC)cc3)CCC2)cc1 | > 11 µM | 52.4 | 0.21 µM | Induced convulsion (Mus musculus [4]): 9 number convulsed; Induced convulsion (Mus musculus [5]): 8 number convulsed; Induced convulsion (Mus musculus [6]): 12 number convulsed; Horizontal screen (Mus musculus [7]): 10 number passed; Horizontal screen (Mus musculus [8]): 12 number passed; Horizontal screen (Mus musculus [9]): 11 number passed; Induced convulsion (Mus musculus [10]): 10 number convulsed; Horizontal screen (Mus musculus [11]): 12 number passed |
| CCCCc1ccc(S(=O)(=O)N2CCCC(c3ccc(C(C)C)cc3)=N2)cc1 | – | – | 10 µM | – |
| C[C@]12CC[C@@H](O)C[C@@H]1CC[C@@H]1[C@@H]2CC[C@]2(C)[C@@H](C(=O)CO)CC[C@@H]12 | 3.05 µM | 33.9 | 0.09 µM | – |
| COP(=O)(c1ccccc1)N1CCCC(c2ccc(F)cc2)=N1 (configuration not stated) | > 11 µM | 1.1 | 10 µM | – |
| CCc1ccc(C2=NN(S(=O)(=O)c3ccc(I)cc3)CCC2)cc1 | 10 µM | 11.1 | 0.9 µM | – |
| CCCCc1ccc(C2=NN(S(=O)(=O)c3ccc(C)cc3)CCC2)cc1 | > 11 µM | 5 | 2.2 µM | – |
| COP(=O)(c1ccccc1)N1CCCC(c2ccc(Br)cc2)=N1 (configuration not stated) | > 11 µM | – | > 11 µM | – |
| CCOP(=O)(c1ccccc1)N1CCCC(c2ccc(Cl)c(Cl)c2)=N1 (configuration not stated) | 1.39 µM | 1.3 | 1.05 µM | Induced convulsion (Mus musculus [12]): 6 number convulsed; Horizontal screen (Mus musculus [13]): 5 number passed; Horizontal screen (Mus musculus [14]): 5 number passed; Induced convulsion (Mus musculus [15]): 6 number convulsed |
| O=P(OC1CCCC1)(c1ccccc1)N1CCCC(c2ccc(Cl)c(Cl)c2)=N1 (configuration not stated) | – | 32.6 | – | – |
| CCOP(=O)(c1ccccc1)N1CCCC(c2ccc(Cl)c(C(F)(F)F)c2)=N1 (configuration not stated) | 5.4 µM | 4.9 | 1.1 µM | – |
| CCCCc1ccc(C2=NN(P(=O)(OCC)c3ccccc3)CCC2)cc1 (configuration not stated) | 1.12 µM | 1.5 | 0.73 µM | Induced convulsion (Mus musculus [12]): 5 number convulsed; Horizontal screen (Mus musculus [13]): 5 number passed |
| CCCCc1ccc(C2=NN(S(=O)(=O)c3ccccc3)CCC2)cc1 | > 11 µM | 10 | 1.1 µM | Induced convulsion (Mus musculus [16]): 5 number convulsed; Horizontal screen (Mus musculus [17]): 4 number passed |
| CCCCc1ccc(C2=NN(S(=O)(=O)c3ccc(I)cc3)CCC2)cc1 | 10 µM | – | 0.77 µM | Horizontal screen (Mus musculus [18]): 3 number passed; Induced convulsion (Mus musculus [19]): 6 number convulsed; GABA shift [20]: 13.7 |
| CC(=O)[C@H]1CC[C@H]2[C@@H]3CC[C@H]4C[C@H](O)CC[C@]4(C)[C@H]3CC[C@]12C [BREXANOLONE] | 2.61 µM | 32.6 | 0.08 µM | – |
| CCCCc1ccc(C2=NN(S(=O)(=O)c3ccc(Cl)cc3)CCC2)cc1 | > 11 µM | – | > 11 µM | – |
| COP(=O)(c1ccccc1)N1CCCC(c2ccccc2)=N1 (configuration not stated) | – | – | > 11 µM | – |
| CCCCCCc1ccc(C2=NN(S(=O)(=O)c3ccc(I)cc3)CCC2)cc1 | > 11 µM | – | > 11 µM | – |
| CC(C)Cc1ccc(C2=NN(S(=O)(=O)c3ccc(I)cc3)CCC2)cc1 | > 11 µM | – | > 11 µM | – |
| CCOP(=O)(c1ccccc1)N1CCCC(c2ccc(F)cc2)=N1 (configuration not stated) | > 11 µM | 1.1 | 10 µM | – |
| COc1ccc(C2=NN(P(=O)(OC)c3ccccc3)CCC2)cc1 (configuration not stated) | > 11 µM | 1.7 | 6.4 µM | – |
| CC(C)c1ccc(C2=NN(S(=O)(=O)c3ccc(I)cc3)CCC2)cc1 | > 11 µM | 1.7 | 6.31 µM | – |
| CCCCc1ccc(S(=O)(=O)N2CCCC(c3ccc(CC(C)C)cc3)=N2)cc1 | > 11 µM | – | > 11 µM | – |
| CCCCc1ccc(S(=O)(=O)N2CCCC(c3ccc(CC)cc3)=N2)cc1 | 3.77 µM | 2.1 | 1.8 µM | – |
| CCCCc1ccc(C2=NN(P(=O)(OC)c3ccccc3)CCC2)cc1 (configuration not stated) | 2 µM | 4 | 0.5 µM | – |
| CC(C)OP(=O)(c1ccccc1)N1CCCC(c2ccc(Cl)c(Cl)c2)=N1 (configuration not stated) | 10 µM | 7.1 | 1.4 µM | Induced convulsion (Mus musculus [16]): 4 number convulsed; Horizontal screen (Mus musculus [17]): 0 number passed |
